Consider 17 molecules from ChEMBL document CHEMBL3351675, “Novel benzenesulfonylureas containing thiophenylpyrazoline moiety as potential antidiabetic and anticancer agents” (Bioorg Med Chem Lett, 2014).

The source made the active and inactive calls. The rule behind the calls is not given here.

The test system of data set [1] is Rattus norvegicus. Put plainly: Antidiabetic activity in overnight fasted Wistar rat assessed as reduction in plasma glucose level at 30 mg/kg, po by oral glucose tolerance test. More on the design: dose 30 mg/kg. The class given is functional, organism-based. In short, it runs like this:
(§1)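 Normal Wistar rats were given a glucose load by the oral glucose tolerance method, and plasma glucose rise was followed after oral test dosing. Glibenclamide was the reference drug. Data are mean ± SEM of six observations versus control, analysed by one-way ANOVA with Dunnett test (p < 0.05, p < 0.01).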

Data set [2] deals with Rattus norvegicus. Put plainly: Effect on body weight in Wistar rat model of streptozotocin-induced diabetes at 30 mg/kg, po measured over 15 days. The class given is ADME, organism-based. On the set-up: dose 30 mg/kg, route oral. As to conditions: in vivo, 360 h.
Data set [3] addresses Peroxisome proliferator-activated receptor gamma (Mus musculus) (UniProt P37238). Description: Transactivation of PPARgamma (mouse) expressed in 3T3-L1 cells incubated for 24 hrs by luciferase reporter gene assay relative to rosiglitazone.
For data set [4], the system named is Rattus norvegicus. Put plainly: Increase in body weight in Wistar rat model of streptozotocin-induced diabetes at 30 mg/kg, po measured over 15 days. Type of data set: ADME, organism-based. On the set-up: dose 30 mg/kg, route oral. As to conditions: in vivo, 360 h.
The test system of data set [5] is Rattus norvegicus. Description: Antidiabetic activity in Wistar rat model of streptozotocin-induced diabetes assessed as reduction in plasma glucose level at 30 mg/kg, po and dosage repeated for 15 days by GOD-POD method. On the set-up: dose 30 mg/kg. The class given is functional, organism-based.
For data set [6], the system named is 3T3-L1. Put plainly: Increase in PPARgamma gene expression in mouse 3T3L1 cells at 10 uM incubated for 24 hrs by RT-PCR method. Type of data set: functional.
In data set [7] the test system is Rattus norvegicus. Put plainly: Effect on body weight in Wistar rat model of streptozotocin-induced diabetes at 36 mg/kg, po measured over 15 days. The class given is ADME, organism-based. More on the design: dose 36 mg/kg, route oral. As to conditions: in vivo, 360 h.
Data set [8] concerns Rattus norvegicus. Put plainly: Antidiabetic activity in overnight fasted Wistar rat assessed as reduction in plasma glucose level at 36 mg/kg, po by oral glucose tolerance test. The class given is functional, organism-based. On the set-up: dose 36 mg/kg. In short, it runs like this:
as §1

The subject of data set [9] is Rattus norvegicus. Put plainly: Antidiabetic activity in Wistar rat model of streptozotocin-induced diabetes assessed as reduction in plasma glucose level at 36 mg/kg, po and dosage repeated for 15 days by GOD-POD method. Type of data set: functional, organism-based. On the set-up: dose 36 mg/kg.

Sequence of Peroxisome proliferator-activated receptor gamma (Mus musculus) (P37238 whole entry, looked up): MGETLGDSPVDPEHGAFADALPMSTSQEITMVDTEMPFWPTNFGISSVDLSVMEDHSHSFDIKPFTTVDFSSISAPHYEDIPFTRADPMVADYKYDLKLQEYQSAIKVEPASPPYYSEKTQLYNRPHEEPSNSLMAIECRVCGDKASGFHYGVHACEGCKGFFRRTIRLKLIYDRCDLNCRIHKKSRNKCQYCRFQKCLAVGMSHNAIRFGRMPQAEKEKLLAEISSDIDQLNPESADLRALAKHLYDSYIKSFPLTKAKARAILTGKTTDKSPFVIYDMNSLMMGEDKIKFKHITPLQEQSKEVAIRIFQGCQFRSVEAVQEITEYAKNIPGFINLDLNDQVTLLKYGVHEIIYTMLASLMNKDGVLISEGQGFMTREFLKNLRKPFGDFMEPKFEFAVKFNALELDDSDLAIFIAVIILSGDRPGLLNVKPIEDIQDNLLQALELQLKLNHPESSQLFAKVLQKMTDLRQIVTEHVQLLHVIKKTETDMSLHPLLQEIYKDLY

Turning to `Cc1ccc(NC(=O)NS(=O)(=O)c2ccc(N3N=C(c4cccs4)CC3c3cccs3)cc2)cc1` (stereo not drawn), in data set [1], the inhibition entry is “Active”. The Activity entry in data set [2] is recorded as “Non-toxic”. For the same molecule, in [3], the result was inactive.
Take `CN(C)c1ccc(C2CC(c3cccs3)=NN2c2ccc(S(=O)(=O)NC(=O)NCc3ccccc3)cc2)cc1` (stereo not drawn): the Activity result in data set [4] is given as “Toxic”. Moreover, the inhibition result in [1] is “Active”. Also, in data set [3], the outcome was inactive.
Consider `Cc1ccc(NC(=O)NS(=O)(=O)c2ccc(N3N=C(c4cccs4)CC3c3ccc(N(C)C)cc3)cc2)cc1` (stereo not drawn), for which the inhibition result in [1] is “Active”. For the same molecule, the Activity result in data set [2] was “Non-toxic”. The result in data set [3] was inactive.
Take `Cc1ccc(C2CC(c3cccs3)=NN2c2ccc(S(=O)(=O)NC(=O)NCc3ccccc3)cc2)s1` (stereo not drawn): the inhibition entry in data set [1] was “Active”. Also, in data set [2], the Activity result is recorded as “Non-toxic”. In addition, the outcome in [3] was inactive.
Turning to `O=C(NCc1ccccc1)NS(=O)(=O)c1ccc(N2N=C(c3cccs3)CC2c2ccccc2)cc1` (stereo not drawn), the inhibition result in data set [5] and in data set [1] was “Active” throughout. In data set [2], the Activity result is given as “Non-toxic”. Further, in [3], the result was inactive.
With `COc1ccc(NC(=O)NS(=O)(=O)c2ccc(N3N=C(c4cccs4)CC3c3cccs3)cc2)cc1` (stereo not drawn), the inhibition result in data set [5] and in data set [1] was “Active” throughout. The Activity result in data set [2] was “Non-toxic”. Besides, the result in data set [3] was inactive.
In the case of `O=C(NCc1ccccc1)NS(=O)(=O)c1ccc(N2N=C(c3cccs3)CC2c2cccs2)cc1` (stereo not drawn), the inhibition result in [1] is “Active”. Further, in [2], the Activity result is listed as “Non-toxic”. For the same molecule, the outcome in data set [3] was inactive.
Regarding `Cc1ccc(C2CC(c3cccs3)=NN2c2ccc(S(=O)(=O)NC(=O)Nc3ccccc3C)cc2)s1` (stereo not drawn), the Activity result in data set [2] is “Non-toxic”.
As for `Cc1ccc(NC(=O)NS(=O)(=O)c2ccc(N3N=C(c4cccs4)CC3c3ccccc3)cc2)cc1` (stereo not drawn), the inhibition result in [5] and in data set [1] was “Active” in each case. Also, in data set [3], the outcome was inactive.
As for `COc1ccc(Cl)cc1C(=O)NCCc1ccc(S(=O)(=O)NC(=O)NC2CCCCC2)cc1` [GLYBURIDE], the inhibition entry in data set [5] and in data set [1] was “Active” in each case. Further, in data set [4], the Activity result is recorded as “Toxic”. The “fold change (FC)” value in data set [6] turned out to be 1. Besides, the outcome in [3] was inactive.
`CN(CCOc1ccc(CC2SC(=O)NC2=O)cc1)c1ccccn1` (stereo not drawn) [ROSIGLITAZONE]: the Activity result in [7] is “Toxic”. The inhibition result in [8] and in data set [9] was “Active” in each case. For the same molecule, the “fold change (FC)” value in data set [6] came to 1.5.
Turning to `CCCCNC(=O)NS(=O)(=O)c1ccc(N2N=C(c3cccs3)CC2c2cccs2)cc1` (stereo not drawn), the Activity result in [4] was “Toxic”. Moreover, the inhibition entry in data set [1] is “Active”. The result in data set [3] was inactive.
For `COc1ccc(NC(=O)NS(=O)(=O)c2ccc(N3N=C(c4cccs4)CC3c3ccccc3)cc2)cc1` (stereo not drawn), the inhibition result in [5] and in data set [1] was “Active” each time. Further, in data set [2], the Activity entry is reported as “Non-toxic”. Also, the outcome in data set [3] was inactive.
As to `CCCCNC(=O)NS(=O)(=O)c1ccc(N2N=C(c3cccs3)CC2c2ccccc2)cc1` (stereo not drawn), the inhibition entry in data set [5] and in [1] was “Active” in each case. The Activity result in data set [4] was “Toxic”. The outcome in data set [3] was inactive.
Consider `CN(C)c1ccc(C2CC(c3cccs3)=NN2c2ccc(S(=O)(=O)NC(=S)NCc3ccccc3)cc2)cc1` (stereo not drawn), for which the inhibition result in data set [1] was “Active”. The Activity entry in data set [2] was “Non-toxic”. In addition, the result in [3] was inactive.
Take `Cc1ccccc1NC(=O)NS(=O)(=O)c1ccc(N2N=C(c3cccs3)CC2c2ccccc2)cc1` (stereo not drawn): the inhibition result in data set [5] and in data set [1] was “Active” in each case. Besides, the Activity result in data set [2] is given as “Non-toxic”. The “fold change (FC)” value in [6] amounted to 0.95. Further, the result in [3] was inactive.
Consider `COc1ccc(C2CC(c3cccs3)=NN2c2ccc(S(=O)(=O)NC(=O)Nc3ccc(C)cc3)cc2)cc1` (stereo not drawn), for which the inhibition entry in data set [1] is “Active”. Moreover, in data set [2], the Activity entry is given as “Non-toxic”. In addition, the outcome in data set [3] was inactive.
